From ChEMBL document CHEMBL5150070, “Tricyclic SpiroLactams Kill Mycobacteria In Vitro and In Vivo by Inhibiting Type II NADH Dehydrogenases” (J Med Chem, 2022) come the findings set out here.

For experiment [1], the system named is Mycobacterium tuberculosis. Nature of the experiment: Antimycobacterial activity against Mycobacterium tuberculosis H37Rv assessed as reduction in bacterial cell growth by measuring resazurin reduction incubated for 6 days by fluorescence microplate based assay. Format: functional. Conditions: time 6 day. Background: Resazurin is reduced to fluorescent resorufin, in cell work by metabolically active cells.

For experiment [2], the target named is T1, Type II NADH:quinone oxidoreductase NdhA (Mycobacterium tuberculosis, UniProt P95200).
T1 sequence (P95200 whole entry): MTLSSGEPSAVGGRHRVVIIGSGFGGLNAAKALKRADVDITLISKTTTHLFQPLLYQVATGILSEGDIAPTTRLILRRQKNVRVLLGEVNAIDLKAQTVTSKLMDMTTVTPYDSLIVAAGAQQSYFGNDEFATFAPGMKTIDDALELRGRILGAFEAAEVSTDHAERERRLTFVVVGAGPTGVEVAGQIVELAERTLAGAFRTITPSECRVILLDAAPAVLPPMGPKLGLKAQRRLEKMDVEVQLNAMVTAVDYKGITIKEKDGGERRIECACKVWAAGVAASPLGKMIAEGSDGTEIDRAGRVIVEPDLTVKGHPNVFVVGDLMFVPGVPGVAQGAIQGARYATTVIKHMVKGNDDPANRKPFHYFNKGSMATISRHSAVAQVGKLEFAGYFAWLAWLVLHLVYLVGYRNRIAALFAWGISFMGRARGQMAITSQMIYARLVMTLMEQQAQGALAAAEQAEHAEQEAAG
The experiment in a line: Inhibition of Mycobacterium smegmatis MC2 155 recombinant ndhA assessed as rate of NADH oxidation in the presence of an electron acceptor menadione. Set-up: species or system Mycolicibacterium smegmatis.

Experiment [3] concerns the target Type II NADH:quinone oxidoreductase Ndh (Mycobacterium tuberculosis, UniProt P95160). The experiment in a line: Inhibition of Mycobacterium tuberculosis recombinant type II NADH dehydrogenase ndh expressed in Escherichia coli assessed as rate of NADH oxidation in the presence of an electron acceptor menadione. An outline of the steps:
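Purified N-terminal MBP-tagged Mtb Ndh (Rv1854c) expressed in E. coli, 70 nM, with 500 µM NADH in 50 mM HEPES pH 7.1 (K₂HPO₄). Compound pre-incubated 15 min at 25°C, reaction started with 100 µM menadione. NADH oxidation followed at 340 nm every 60 s. Rate taken from linear slope; IC50 is the mean ± SD of at least 3 independent experiments.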

Converted amounts (≈) assume the structure as drawn.

Type II NADH:quinone oxidoreductase Ndh, sequence (P95160 whole entry): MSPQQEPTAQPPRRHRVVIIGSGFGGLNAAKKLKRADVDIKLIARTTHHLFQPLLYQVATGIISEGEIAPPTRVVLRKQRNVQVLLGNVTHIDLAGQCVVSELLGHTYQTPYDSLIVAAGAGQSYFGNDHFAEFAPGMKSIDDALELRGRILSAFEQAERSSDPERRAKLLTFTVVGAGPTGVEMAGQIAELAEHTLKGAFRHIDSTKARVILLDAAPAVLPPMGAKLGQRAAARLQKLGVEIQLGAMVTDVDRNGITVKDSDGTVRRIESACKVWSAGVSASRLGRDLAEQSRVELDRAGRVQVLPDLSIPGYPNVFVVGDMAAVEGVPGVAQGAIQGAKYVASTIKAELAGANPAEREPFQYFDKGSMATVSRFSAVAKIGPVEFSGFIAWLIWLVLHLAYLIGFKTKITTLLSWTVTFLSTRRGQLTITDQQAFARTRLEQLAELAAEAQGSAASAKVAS

In the case of `O=C1CC[C@@H]2CN(Cc3ccccc3)CC[C@@]23OC[C@H](C2CC2)N13`, the MIC98 in experiment [1] was determined as 37.5 µM (≈ 12.2 µg/mL).

Take `Cc1ccc(CN2CC[C@]34OC[C@H](C(C)C)N3C(=O)CC[C@@H]4C2)cc1`: the MIC98 in experiment [1] was 1.7 µM (≈ 0.582 µg/mL).

For the molecule `CC(C)(C)[C@H]1CO[C@]23CCN(Cc4ccccc4)C[C@H]2CCC(=O)N13`, the MIC98 in experiment [1] was determined as 25 µM (≈ 8.56 µg/mL).

In the case of `CC[C@H](C)[C@H]1CO[C@]23CCN(Cc4ccccc4)C[C@H]2CCC(=O)N13`, the MIC98 in experiment [1] was 9.5 µM (≈ 3.25 µg/mL).

For `COc1ccc(CN2CC[C@]34OC[C@H](C(C)C)N3C(=O)CC[C@@H]4C2)cc1`, the MIC98 in experiment [1] stood at 4.7 µM (≈ 1.68 µg/mL). The IC50 (usually the concentration at which inhibition is half-maximal) in experiment [2] amounted to 2.34 µM; in experiment [3], 0.2 µM.

Consider `CC[C@H]1CO[C@]23CCN(Cc4ccccc4)C[C@H]2CCC(=O)N13`, for which the MIC98 in experiment [1] was 18.8 µM (≈ 5.91 µg/mL).
